Key:
[1] = target: T1, Nitric oxide synthase 3 (Homo sapiens, UniProt P29474); test: Inhibition of human eNOS using L-arginine as substrate assessed as reduction in NO production in the presence of NADPH by NO-hemoglobin capture assay
T1 sequence (P29474 whole entry): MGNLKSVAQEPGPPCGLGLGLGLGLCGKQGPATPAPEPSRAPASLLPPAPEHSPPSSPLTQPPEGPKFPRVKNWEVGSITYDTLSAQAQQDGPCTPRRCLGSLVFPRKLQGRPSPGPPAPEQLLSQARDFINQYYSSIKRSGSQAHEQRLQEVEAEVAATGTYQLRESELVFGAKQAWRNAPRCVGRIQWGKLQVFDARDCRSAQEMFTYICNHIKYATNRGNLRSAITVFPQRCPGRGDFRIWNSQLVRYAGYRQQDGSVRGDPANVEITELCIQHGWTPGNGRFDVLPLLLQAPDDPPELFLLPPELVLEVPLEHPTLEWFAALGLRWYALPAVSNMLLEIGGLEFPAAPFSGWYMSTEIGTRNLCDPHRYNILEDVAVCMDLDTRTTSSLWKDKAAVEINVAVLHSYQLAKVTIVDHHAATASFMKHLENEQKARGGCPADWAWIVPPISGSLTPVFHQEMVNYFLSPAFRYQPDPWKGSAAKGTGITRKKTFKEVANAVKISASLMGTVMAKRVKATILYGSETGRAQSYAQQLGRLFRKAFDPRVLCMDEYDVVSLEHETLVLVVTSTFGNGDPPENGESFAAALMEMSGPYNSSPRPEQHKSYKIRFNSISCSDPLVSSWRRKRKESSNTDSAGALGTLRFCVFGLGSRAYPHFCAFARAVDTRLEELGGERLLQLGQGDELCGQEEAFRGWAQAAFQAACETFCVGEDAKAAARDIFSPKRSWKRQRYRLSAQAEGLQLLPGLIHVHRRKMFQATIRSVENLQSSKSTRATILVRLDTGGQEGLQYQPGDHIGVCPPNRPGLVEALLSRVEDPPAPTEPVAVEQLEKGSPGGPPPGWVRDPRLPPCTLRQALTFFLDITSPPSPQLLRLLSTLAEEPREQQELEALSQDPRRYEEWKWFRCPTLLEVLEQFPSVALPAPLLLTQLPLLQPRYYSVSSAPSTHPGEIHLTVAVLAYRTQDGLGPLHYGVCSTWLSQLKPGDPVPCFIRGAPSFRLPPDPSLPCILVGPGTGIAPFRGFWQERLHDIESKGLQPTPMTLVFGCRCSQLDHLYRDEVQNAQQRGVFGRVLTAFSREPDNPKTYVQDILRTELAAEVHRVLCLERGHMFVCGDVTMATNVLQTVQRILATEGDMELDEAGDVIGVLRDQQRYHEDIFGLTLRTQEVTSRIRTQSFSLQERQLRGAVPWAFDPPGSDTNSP
Summary of the method: (§1)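 Ki was obtained from IC50 by the Cheng–Prusoff equation. […] Enzyme was purified human NOS isoform. Assay buffer was 100 mM HEPES, 10% glycerol, pH 7.4–7.5, and stock buffer was 100 mM HEPES, pH 7.4–7.5. Plate reader syringe lines were equilibrated with assay buffer before the run.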

[2] = Effective permeability of compound in PBS buffer at pH 7.4 at 200 uM incubated for 17 hrs by PAMPA-BBB assay; assay type: ADME; settings: read-out: Peff
[3] = target: Nitric oxide synthase 1 (Homo sapiens, UniProt P29475)
Sequence of Nitric oxide synthase 1 (Homo sapiens, UniProt P29475) (P29475 whole entry): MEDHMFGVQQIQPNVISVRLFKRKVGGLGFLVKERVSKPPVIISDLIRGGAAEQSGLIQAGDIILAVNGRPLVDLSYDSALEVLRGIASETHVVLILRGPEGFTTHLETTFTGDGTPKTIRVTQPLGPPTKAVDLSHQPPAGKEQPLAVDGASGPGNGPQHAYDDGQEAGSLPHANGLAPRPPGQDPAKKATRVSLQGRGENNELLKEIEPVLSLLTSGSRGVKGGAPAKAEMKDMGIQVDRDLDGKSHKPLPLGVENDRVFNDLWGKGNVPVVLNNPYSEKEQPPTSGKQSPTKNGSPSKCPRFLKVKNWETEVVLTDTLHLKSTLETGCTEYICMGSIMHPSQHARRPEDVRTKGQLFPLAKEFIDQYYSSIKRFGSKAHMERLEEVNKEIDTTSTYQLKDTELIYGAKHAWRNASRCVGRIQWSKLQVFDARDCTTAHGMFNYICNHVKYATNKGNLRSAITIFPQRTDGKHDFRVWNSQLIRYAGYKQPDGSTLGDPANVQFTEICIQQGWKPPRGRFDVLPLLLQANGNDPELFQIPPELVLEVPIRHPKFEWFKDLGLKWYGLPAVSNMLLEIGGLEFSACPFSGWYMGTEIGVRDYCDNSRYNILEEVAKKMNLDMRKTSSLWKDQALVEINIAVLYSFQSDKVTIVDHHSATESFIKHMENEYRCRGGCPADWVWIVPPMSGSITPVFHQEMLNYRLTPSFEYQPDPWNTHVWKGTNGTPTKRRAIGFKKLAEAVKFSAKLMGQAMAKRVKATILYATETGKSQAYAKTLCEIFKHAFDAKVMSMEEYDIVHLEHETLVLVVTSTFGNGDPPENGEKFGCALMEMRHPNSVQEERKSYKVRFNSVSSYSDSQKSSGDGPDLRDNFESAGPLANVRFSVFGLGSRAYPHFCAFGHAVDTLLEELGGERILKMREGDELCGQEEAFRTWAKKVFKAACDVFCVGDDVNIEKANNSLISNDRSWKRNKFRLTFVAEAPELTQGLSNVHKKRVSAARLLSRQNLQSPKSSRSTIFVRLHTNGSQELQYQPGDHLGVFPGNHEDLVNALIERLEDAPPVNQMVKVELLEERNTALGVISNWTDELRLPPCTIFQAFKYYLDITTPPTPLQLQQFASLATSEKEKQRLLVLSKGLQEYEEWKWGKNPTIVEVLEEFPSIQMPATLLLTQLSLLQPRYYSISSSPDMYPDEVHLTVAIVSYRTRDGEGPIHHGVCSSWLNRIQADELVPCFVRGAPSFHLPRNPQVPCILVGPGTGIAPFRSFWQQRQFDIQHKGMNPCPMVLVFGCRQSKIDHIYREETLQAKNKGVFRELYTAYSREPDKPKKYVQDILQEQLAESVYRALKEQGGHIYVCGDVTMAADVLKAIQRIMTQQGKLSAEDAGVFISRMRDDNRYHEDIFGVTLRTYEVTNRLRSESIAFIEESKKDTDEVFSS

[4] = target: Nitric oxide synthase 1 (Rattus norvegicus, UniProt P29476)
Sequence of Nitric oxide synthase 1 (Rattus norvegicus, UniProt P29476) (P29476 whole entry): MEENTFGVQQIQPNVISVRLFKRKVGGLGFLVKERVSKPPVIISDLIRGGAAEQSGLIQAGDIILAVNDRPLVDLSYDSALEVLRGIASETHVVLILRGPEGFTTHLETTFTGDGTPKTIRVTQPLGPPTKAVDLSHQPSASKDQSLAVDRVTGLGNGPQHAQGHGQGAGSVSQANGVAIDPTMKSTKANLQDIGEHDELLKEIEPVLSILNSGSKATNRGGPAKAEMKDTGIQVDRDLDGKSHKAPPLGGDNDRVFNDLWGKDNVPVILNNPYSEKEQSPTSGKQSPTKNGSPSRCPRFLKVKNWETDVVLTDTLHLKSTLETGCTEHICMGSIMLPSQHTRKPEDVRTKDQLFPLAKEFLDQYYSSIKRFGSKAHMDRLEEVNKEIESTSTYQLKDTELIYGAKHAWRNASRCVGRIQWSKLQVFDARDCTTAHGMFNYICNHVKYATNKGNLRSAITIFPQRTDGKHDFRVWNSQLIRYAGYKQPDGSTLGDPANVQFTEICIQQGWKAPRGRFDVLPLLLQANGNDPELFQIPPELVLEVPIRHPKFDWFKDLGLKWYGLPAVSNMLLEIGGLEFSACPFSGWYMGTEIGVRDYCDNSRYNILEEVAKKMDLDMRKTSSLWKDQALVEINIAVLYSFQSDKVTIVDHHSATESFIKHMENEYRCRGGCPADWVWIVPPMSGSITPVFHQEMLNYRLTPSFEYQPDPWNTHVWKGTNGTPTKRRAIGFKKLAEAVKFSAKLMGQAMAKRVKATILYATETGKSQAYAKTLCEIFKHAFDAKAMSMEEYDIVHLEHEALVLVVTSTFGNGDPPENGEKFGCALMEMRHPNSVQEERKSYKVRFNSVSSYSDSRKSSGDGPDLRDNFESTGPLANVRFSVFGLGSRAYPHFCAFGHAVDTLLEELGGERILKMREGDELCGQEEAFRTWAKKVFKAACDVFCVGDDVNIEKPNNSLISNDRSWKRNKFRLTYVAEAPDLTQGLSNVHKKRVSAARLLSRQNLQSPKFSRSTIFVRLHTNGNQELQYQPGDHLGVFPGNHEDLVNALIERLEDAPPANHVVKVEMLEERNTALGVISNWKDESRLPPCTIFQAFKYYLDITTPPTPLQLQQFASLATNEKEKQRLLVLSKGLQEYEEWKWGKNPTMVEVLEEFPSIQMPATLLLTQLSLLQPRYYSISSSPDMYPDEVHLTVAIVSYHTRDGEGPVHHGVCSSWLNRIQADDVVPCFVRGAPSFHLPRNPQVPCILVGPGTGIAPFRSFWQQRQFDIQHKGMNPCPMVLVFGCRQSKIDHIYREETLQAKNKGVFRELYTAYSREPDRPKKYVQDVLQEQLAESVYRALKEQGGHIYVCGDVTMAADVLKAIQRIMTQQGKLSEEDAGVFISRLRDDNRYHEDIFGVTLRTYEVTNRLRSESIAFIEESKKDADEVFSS

[5] = target: Nitric oxide synthase, inducible (Homo sapiens, UniProt P35228); test: Inhibition of human iNOS using L-arginine as substrate assessed as reduction in NO production in the presence of NADPH by NO-hemoglobin capture assay; summary of the method: as §1
Sequence of Nitric oxide synthase, inducible (P35228 whole entry): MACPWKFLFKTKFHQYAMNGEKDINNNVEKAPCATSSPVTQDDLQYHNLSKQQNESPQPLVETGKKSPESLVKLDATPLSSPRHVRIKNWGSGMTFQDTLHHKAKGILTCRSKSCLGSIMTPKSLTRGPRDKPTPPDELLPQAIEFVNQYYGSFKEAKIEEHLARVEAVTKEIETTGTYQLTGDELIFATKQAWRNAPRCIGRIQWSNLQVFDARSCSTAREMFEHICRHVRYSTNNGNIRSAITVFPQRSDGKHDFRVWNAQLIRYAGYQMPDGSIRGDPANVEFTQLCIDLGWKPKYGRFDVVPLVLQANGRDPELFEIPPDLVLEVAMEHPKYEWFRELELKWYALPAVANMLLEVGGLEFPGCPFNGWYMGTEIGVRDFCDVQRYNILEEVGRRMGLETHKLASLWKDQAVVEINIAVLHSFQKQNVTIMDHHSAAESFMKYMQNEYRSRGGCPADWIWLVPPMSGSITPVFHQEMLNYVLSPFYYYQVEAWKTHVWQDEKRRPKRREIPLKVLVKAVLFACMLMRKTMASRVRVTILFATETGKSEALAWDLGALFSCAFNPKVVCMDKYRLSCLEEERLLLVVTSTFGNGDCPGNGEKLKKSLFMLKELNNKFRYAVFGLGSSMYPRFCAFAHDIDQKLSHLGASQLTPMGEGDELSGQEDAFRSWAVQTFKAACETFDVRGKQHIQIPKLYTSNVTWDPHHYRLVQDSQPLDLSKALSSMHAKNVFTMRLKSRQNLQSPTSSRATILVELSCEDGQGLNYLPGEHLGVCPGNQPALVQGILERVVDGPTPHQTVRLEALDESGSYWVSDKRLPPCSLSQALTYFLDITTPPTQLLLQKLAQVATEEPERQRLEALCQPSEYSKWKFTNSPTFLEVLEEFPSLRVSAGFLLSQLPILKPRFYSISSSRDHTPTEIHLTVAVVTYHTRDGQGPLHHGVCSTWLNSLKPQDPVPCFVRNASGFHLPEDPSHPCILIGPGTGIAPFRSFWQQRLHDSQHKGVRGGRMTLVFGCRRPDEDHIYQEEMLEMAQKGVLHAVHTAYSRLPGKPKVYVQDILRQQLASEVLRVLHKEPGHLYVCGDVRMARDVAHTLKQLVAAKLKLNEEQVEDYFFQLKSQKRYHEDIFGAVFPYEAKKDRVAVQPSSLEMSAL

| Structure (SMILES) | Ki [1] | Papp at 17 h, 200 µM [2] | Ki [3] | Ki [4] | Ki [5] |
| --- | --- | --- | --- | --- | --- |
| Cc1cc(N)nc(C#CCN2CCN(C)CC2)c1 | 43.8 µM | 3.2 ×10⁻⁶ cm/s |  |  |  |
| Cc1cc(N)nc(C#CCCN(C)C)c1 | 70.5 µM | 4.7 ×10⁻⁶ cm/s | 0.327 µM | 0.242 µM | 29.8 µM |
| CNCC#Cc1cc(C)cc(N)n1 | 1.92 µM | 4.7 ×10⁻⁶ cm/s |  |  |  |
| Cc1cc(N)nc(CCCN2CCC(F)(F)CC2)c1 | 18.6 µM | 17.3 ×10⁻⁶ cm/s | 0.048 µM | 0.046 µM | 6.48 µM |
| Cc1cc(N)nc(CCCCN(C)C)c1 | 7.35 µM | 2.3 ×10⁻⁶ cm/s |  |  | 7.67 µM |
| Cc1cc(N)nc(C#CCN2CCC(F)(F)CC2)c1 | 18.9 µM | 21.1 ×10⁻⁶ cm/s | 1.43 µM | 1.59 µM | 27.4 µM |
| Cc1cc(N)nc(CCCN(C)C)c1 | 3.66 µM | 2 ×10⁻⁶ cm/s |  |  |  |
| CNCCCc1cc(C)cc(N)n1 | 1.47 µM | 0.96 ×10⁻⁶ cm/s |  |  |  |
| Cc1cc(N)nc(C#CCN2CC(F)(F)C2)c1 | 5.13 µM | 19.6 ×10⁻⁶ cm/s | 0.488 µM | 0.465 µM | 11.1 µM |
| Cc1cc(N)nc(CCCN2CCN(C)CC2)c1 | 12.5 µM | 2.2 ×10⁻⁶ cm/s |  | 0.056 µM |  |
| Cc1cc(N)nc(CCCN2CC(F)(F)C2)c1 | 6.27 µM | 17.5 ×10⁻⁶ cm/s | 0.149 µM | 0.095 µM | 4.36 µM |

Reference: ChEMBL document CHEMBL5113456, “2-Aminopyridines with a shortened amino sidechain as potent, selective, and highly permeable human neuronal nitric oxide synthase inhibitors” (Bioorg Med Chem, 2022)
